Here are results for 167 variants from the RNAGym collection of RNA variant scans (doi:10.1126/science.aae0568).

Sequences and labels used below:
B1: tRNA (parent)
chain: GUUCCGUUGGCGUAAUGGUAACGCGUCUCCCUCCUAAGGAGAAGACUGCGGGUUCGAGUCCCGUACGGAACG

Variants at the floor of the assay were thinned out.

The series covers variants of B1. In words: yeast fitness relative to wild type (ratio to wild type); higher = fitter; tRNA-Arg(CCU), competitive growth, 37 C, YPD. An outline of the steps: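 Amplicons of the tRNA-Arg(CCU) gene were sequenced, 100-nucleotide paired-end, from the start population and from each end population of a pooled yeast competition. The competition, in six parallel replicates, lasted 24 hours in YPD at 37°C. Fitness relative to wild type was calculated from changes in genotype frequencies. Genotypes had to have ≥ 100 starting reads, and estimates < 0.5 were set to 0.5.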
As for C4U C24G A42C, the yeast fitness is no more than 0.5.

On to C4U A14U C24G C30U C60G C62U, for which the yeast fitness was 0.663.

In the case of C4U C24U C66U A70C, the yeast fitness amounted to 0.51.

Consider C4U C11G C29U U35C, for which the yeast fitness was no more than 0.5.

Take C4U A14U G39A C49G: the yeast fitness was no more than 0.5.

On to C4U C5G C60G, for which the yeast fitness was no more than 0.5.

Turning to C4U A20C C49U C61A, the yeast fitness was no more than 0.5.

As for C4U C27U A43G, the yeast fitness was 0.649.

With C4U A43U C55G G67A, the yeast fitness came to 0.804.

For C4U C22U C33U A42C, the yeast fitness was determined as 0.668.

With C4U A43G C46U, the yeast fitness is 0.994.

On to C4U C29A C31G A42C A45U G51C, for which the yeast fitness was no more than 0.5.

On to C4U A42G A57U, for which the yeast fitness was found to be 0.551.

Turning to C4U C24U G56A C60A, the yeast fitness is no more than 0.5.

As to C4U C5G G48C, the yeast fitness came to 0.655.

As to C4U C27G A45C C55U G67C, the yeast fitness is no more than 0.5.

With C4U C22U C31U C60G, the yeast fitness worked out at 0.545.

Consider C4U C24G U26A U28G U47C, for which the yeast fitness was no more than 0.5.

Consider C4U C5U C46G, for which the yeast fitness turned out to be 0.515.

Take C4U A36C C46U: the yeast fitness was no more than 0.5.

As to C4U C22U C24G A37G, the yeast fitness was no more than 0.5.

Regarding C4U C11U A15G C34U, the yeast fitness was no more than 0.5.

Consider C4U A45G C61G A65C A70U, for which the yeast fitness was no more than 0.5.

C4U A36G G44C: the yeast fitness is 0.765.

For C4U C11A G12A G48A G67A, the yeast fitness is no more than 0.5.

Take C4U C5G A37C G58A C62U: the yeast fitness is no more than 0.5.

For the variant C4U A20U A40U, the yeast fitness came out at 0.646.

As for C4U A20U G50A G52A C60U C61G, the yeast fitness was no more than 0.5.

Consider C4U A15C A43U, for which the yeast fitness was no more than 0.5.

Take C4U C5A A21G A43U C46U G51C C55U A65C: the yeast fitness is no more than 0.5.

Regarding C4U A21C C27U G63A A65G, the yeast fitness was no more than 0.5.

For the variant C4U A15C C46A A57G C61A A70C, the yeast fitness is no more than 0.5.

In the case of C4U C29A A36C A40U G51A, the yeast fitness worked out at 0.588.

As for C4U A14G A36G C60G C61A, the yeast fitness was no more than 0.5.

Regarding C4U A14C, the yeast fitness came to 0.749.

For the variant C4U A42C G63C, the yeast fitness stood at 0.522.

Take C4U C5G U28C: the yeast fitness worked out at 0.783.

C4U C29A C31G A42C A45U A65C: the yeast fitness was no more than 0.5.

As to C4U C11U A45C G48A G56C, the yeast fitness is no more than 0.5.

For C4U A14G C30A, the yeast fitness came out at 0.812.

For C4U A14G A15C G63C, the yeast fitness was no more than 0.5.

As to C4U C24U G56C, the yeast fitness was 0.505.

C4U C5G C27A: the yeast fitness is no more than 0.5.

With C4U C24A C60A, the yeast fitness amounted to 0.724.

With C4G U35C, the yeast fitness came out at 0.942.

For C4G U53A, the yeast fitness came out at 0.594.

As to C4U A14C G51C, the yeast fitness is no more than 0.5.

Consider C4U C11G G18C U47A A69U, for which the yeast fitness was found to be 0.699.

For the variant C4U A20C G51C A57G, the yeast fitness is no more than 0.5.

Regarding C4U A14G C34G G50C G56C, the yeast fitness was 0.637.

With C4G U54C, the yeast fitness was found to be 0.886.

C4G U54A: the yeast fitness was found to be 0.572.

For C4G U54G, the yeast fitness stood at 0.626.

As to C4U C11G G41A, the yeast fitness was no more than 0.5.

Turning to C4U C11A C29U C49A, the yeast fitness was no more than 0.5.

With C4U A21G G52A G63A, the yeast fitness is no more than 0.5.

For C4U C24U C31A G56C, the yeast fitness came out at 0.63.

On to C4U A65C G68A, for which the yeast fitness was found to be 1.03.

For C4U C22G G67A, the yeast fitness is 0.689.

As to C4G U47A G68A, the yeast fitness is no more than 0.5.

Regarding C4U C11G C49U C61A, the yeast fitness is no more than 0.5.

Regarding C4U C27U U53G, the yeast fitness is no more than 0.5.

In the case of C4U C29A G38A A69U, the yeast fitness was no more than 0.5.

Regarding C4U C11U A15G, the yeast fitness stood at 0.713.

As to C4U C27G G63A, the yeast fitness is no more than 0.5.

For the variant C4U C24A C60G C66U, the yeast fitness is no more than 0.5.

In the case of C4G U47C, the yeast fitness turned out to be 0.865.

On to C4G U47A, for which the yeast fitness stood at 0.854.

In the case of C4U A20C C34G A36G, the yeast fitness was found to be 0.606.

Regarding C4U A14C C22A U54C C55G, the yeast fitness was no more than 0.5.

In the case of C4U C5A U13A C31U C34U C55A G58A, the yeast fitness was no more than 0.5.

Consider C4U C11A U28A C31U G51C, for which the yeast fitness is 0.622.

With C4U C27U C29G A42C, the yeast fitness was no more than 0.5.

C4U A40G C62U: the yeast fitness is 0.667.

Take C4U C22U C31U C60G A70G: the yeast fitness was 0.52.

As to C4U C11U A65U, the yeast fitness is 0.669.

Consider C4U A15C C30G A69C, for which the yeast fitness was no more than 0.5.

Take C4U A15C C30G A69U: the yeast fitness is no more than 0.5.

Turning to C4U A21U A36G A43C C55U A65G, the yeast fitness is no more than 0.5.

With C4U C22G, the yeast fitness is 0.943.

On to C4U C22G G50C, for which the yeast fitness turned out to be 0.533.

With C4U A20C U47A A65U, the yeast fitness was no more than 0.5.

With C4U A37C G48C G50C, the yeast fitness is no more than 0.5.

Turning to C4U A21C C24U G38A, the yeast fitness was no more than 0.5.

As to C4U A21G C46A G67A, the yeast fitness worked out at 0.63.

For C4U C5G U16C C24G A42C G58A, the yeast fitness turned out to be 0.571.

For the variant C4U A36U A40C G68A, the yeast fitness is no more than 0.5.

Take C4U A15C G67C: the yeast fitness was found to be 0.54.

Turning to C4U C5G A15U C22G C30U U53G G58A U59A, the yeast fitness was 0.603.

On to C4U A15G U16C, for which the yeast fitness is 0.728.

For C4U C22U C66U, the yeast fitness stood at 0.624.

On to C4U A37G A45U, for which the yeast fitness came to 0.707.

As for C4U A20C C27U A40C, the yeast fitness is 0.605.

On to C4U A15G C27U G41A, for which the yeast fitness is no more than 0.5.

Consider C4U A15C C30G, for which the yeast fitness was no more than 0.5.

Take C4U C24U A36C C62G C66A: the yeast fitness was no more than 0.5.

As to C4U C24G A43G G63U U64A, the yeast fitness was no more than 0.5.

As to C4U C29G A37C C46G, the yeast fitness was no more than 0.5.

In the case of C4U A40G A42G A57C C66U, the yeast fitness was no more than 0.5.

For the variant C4U A15C C55U G63C, the yeast fitness was no more than 0.5.

On to C4U A40G C60G, for which the yeast fitness amounted to 0.544.

With C4U A37U, the yeast fitness came to 0.676.

Take C4G U59A U64G A65C: the yeast fitness is no more than 0.5.

Turning to C4G U35G A43C U47C, the yeast fitness was no more than 0.5.

In the case of C4U A20G A40U A70G, the yeast fitness is no more than 0.5.

Regarding C4U A15G C22U A69U, the yeast fitness is no more than 0.5.

For the variant C4U A36G G39A G67A, the yeast fitness is no more than 0.5.

Regarding C4U A69U, the yeast fitness came to 1.02.

As to C4U A69C, the yeast fitness stood at 1.02.

Turning to C4U C27G A45C C55U, the yeast fitness worked out at 0.559.

Take C4U C5U A36U: the yeast fitness is 0.625.

For C4U A15C C34G A43C A65U, the yeast fitness is no more than 0.5.

In the case of C4U C24G G58C, the yeast fitness was no more than 0.5.

For the variant C4U A42U C49G, the yeast fitness worked out at 0.543.

Take C4U C27U G56A: the yeast fitness worked out at 0.694.

On to C4U A42U C61A A65C, for which the yeast fitness is no more than 0.5.

For the variant C4U C5U C27G C31G, the yeast fitness was no more than 0.5.

For C4U C24U A69C, the yeast fitness worked out at 0.677.

In the case of C4U C5G U7C C24G A43C, the yeast fitness is no more than 0.5.

Consider C4U A15C, for which the yeast fitness came to 0.763.

C4U C11U G25C G41A U54C: the yeast fitness was no more than 0.5.

Consider C4U A15C C62G, for which the yeast fitness is no more than 0.5.

C4U A43C C62U: the yeast fitness turned out to be 0.965.

On to C4U C24A C30G, for which the yeast fitness amounted to 0.554.

For C4U A57G C61U, the yeast fitness worked out at 0.675.

With C4U C24A U59A, the yeast fitness was 0.65.

For C4U C5A C33U C66U, the yeast fitness is no more than 0.5.

With C4U A37U A70C, the yeast fitness came to 0.676.

On to C4U C11G A42G C49U A70U, for which the yeast fitness was no more than 0.5.

As to C4U C29A G52C C55A C61A G68U, the yeast fitness is no more than 0.5.

Take C4U C11U: the yeast fitness is 0.969.

Turning to C4U C11A, the yeast fitness stood at 0.61.

Regarding C4U C11G, the yeast fitness amounted to 0.692.

Turning to C4U C5U G48A G51C, the yeast fitness is no more than 0.5.

For the variant C4G U35A U54C C61G, the yeast fitness was determined as 0.765.

Take C4U C27A A40C: the yeast fitness was no more than 0.5.

For the variant C4U A57C C62U, the yeast fitness is 0.601.

Turning to C4U A36C U54C, the yeast fitness was no more than 0.5.

As to C4U A36U U47C, the yeast fitness was no more than 0.5.

Regarding C4U A37G C46U, the yeast fitness was determined as 0.54.

Take C4U A21C G41U: the yeast fitness worked out at 0.625.

With C4U C11G A45U C61G, the yeast fitness is 0.518.

With C4U A36C G48A, the yeast fitness came to 0.71.

As to C4U C22U C31A U32C A43U, the yeast fitness is no more than 0.5.

C4U C24U A36C C49U: the yeast fitness is no more than 0.5.

In the case of C4U A36G A69C, the yeast fitness was 0.8.

In the case of C4U A20U C29G C49G G63C, the yeast fitness is no more than 0.5.

Consider C4U A20U A40U G56C, for which the yeast fitness is no more than 0.5.

For the variant C4U C5G U16C C24G A42C, the yeast fitness amounted to 0.504.

In the case of C4U A21C C22A C60U, the yeast fitness was no more than 0.5.

C4U A40C A70G: the yeast fitness is no more than 0.5.

For the variant C4U A21G U47C A70G, the yeast fitness was no more than 0.5.

As for C4U A15C G51A, the yeast fitness was no more than 0.5.

With C4U A15C G51C, the yeast fitness was no more than 0.5.

With C4U C11G C30G U47C, the yeast fitness is no more than 0.5.

For the variant C4U A14C C49G C55G, the yeast fitness is no more than 0.5.

For C4U C5G U16C C24G A42U A43G, the yeast fitness was no more than 0.5.

C4U A15C C29U U54C C61G G63A: the yeast fitness is no more than 0.5.

Consider C4U C29G G38C, for which the yeast fitness was found to be 0.621.

Consider C4U C22U U35C G56A A70C, for which the yeast fitness is no more than 0.5.

As for C4U C11G C66A, the yeast fitness was no more than 0.5.

For C4U A57C C61U A70U, the yeast fitness was no more than 0.5.

As for C4U C5G A20G C29U G48C G63C, the yeast fitness was no more than 0.5.

C4U C5A C60A C62U U64C G68A A69C: the yeast fitness came out at 0.579.

As to C4U A20G C24U, the yeast fitness is 0.624.

In the case of C4U A37C C49U C60G, the yeast fitness was no more than 0.5.

In the case of C4U A65U, the yeast fitness turned out to be 1.04.
